Columns and labels:
[1] = tested on: MDA-MB-231; assay: Induction of intracellular reactive oxygen species generation in human MDA-MB-231 cells at 1 uM measured after 24 hrs by DCFH-DA staining based flow cytometry analysis relative to control; format: functional
Summary of the method: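 MDA-MB-231 cells at 2×10^5 cells/well, grown 24 h, exposed 24 h to compound (1, 1.5, 2 µM) or DMSO control. Cells then took up DCFH-DA for 30 min at 37°C in the dark, were PBS-washed, resuspended in serum-free medium and analysed by flow cytometry. Relative DCF level vs control; mean ± SD, n = 3.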

[2] = tested on: MDA-MB-231; assay: Induction of apoptosis in human MDA-MB-231 cells assessed as early apoptotic cells at 3 uM after 24 hrs by Annexin V/propidium iodide based flow cytometric analysis (reference value: 0.94%); format: functional
Summary of the method: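 MDA-MB-231 cells (2×10^5/well) attached 24 h, then treated 24 h with 1, 1.5, 2 or 3 µM, DMSO as control. Cells harvested, PBS-washed, resuspended in binding buffer, stained with Annexin V and PI for 30 min at 37°C in the dark, and analysed by flow cytometry for quadrant percentages; three experiments.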

For `COc1cc2cc(N)c(=O)oc2cc1OCCCOc1no[n+]([O-])c1S(=O)(=O)c1ccccc1`, the “fold change (FC)” value [1] was 1.31 and the Activity [2] was 13.6%.

Source: ChEMBL document CHEMBL4765333, “Novel NO-releasing scopoletin derivatives induce cell death via mitochondrial apoptosis pathway and cell cycle arrest” (Eur J Med Chem, 2020)
